# Test results from ChEMBL document CHEMBL4368869, “'Second-generation' 1,2,3-triazole-based inhibitors of Porphyromonas gingivalis adherence to oral streptococci and biofilm formation” (Medchemcomm, 2019).
# Tested on: TIGK; call rule not given here
# Assay: Cytotoxicity against human TIGK cells assessed as reduction in ATP levels at 60 uM after 18 hrs by CellTiterGlo reagent-based assay
# Format: cell-based
# Procedure, shortened: (§1)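 TIGK cells are seeded at 4000/well and grown 24 h, then exposed 18 h to compound. They are washed three times with PBS and treated with CellTiterGlo substrate, 2 min with shaking plus 10 min static. Total ATP is read by luminescence. Reduction is judged against cells in medium with 0.1% DMSO, p<0.05.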
row,Compound,Activity
1,Fc1ccc(Nc2nc(Nc3ccc(F)cc3)nc(-c3cn(-c4cccc(-c5nc(-c6ccccc6)c(-c6ccccc6)o5)c4)nn3)n2)cc1,Toxic

# Tested on: TIGK
# Assay: Cytotoxicity against human TIGK cells assessed as increase in LDH release at 5 to 40 uM after 18 hrs by LDH release assay
# Format: cell-based
# Procedure, shortened: (§2)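 Immortalized gingival keratinocytes (TIGK) are seeded at 4000 cells/well, grown 24 h, then exposed 18 h to compound in fresh medium. Supernatant is mixed with LDH substrate for 30 min at room temperature, stopped, and read at OD 490 nm. Kit lysis buffer for 1 h serves as the positive control; medium alone is the negative control. Triplicate samples.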
row,Compound,Activity
1,CCN(CC)c1nc(-c2cn(-c3ccc(-c4nc(-c5ccc(Cl)cc5)c(-c5ccc(Cl)cc5)o4)cc3)nn2)nc(N(CC)CC)n1,Non-Toxic

# Tested on: TIGK
# Assay: Cytotoxicity against human TIGK cells assessed as reduction in ATP levels at 5 to 60 uM after 18 hrs by CellTiterGlo reagent-based assay
# Format: cell-based
# Procedure, shortened: as §1
row,Compound,Activity
1,Fc1ccc(Nc2nc(Nc3ccc(F)cc3)nc(-c3cn(-c4ccccc4-c4nc(-c5ccco5)c(-c5ccco5)o4)nn3)n2)cc1,Non-Toxic

# Tested on: TIGK
# Assay: Cytotoxicity against human TIGK cells assessed as reduction in ATP levels after 18 hrs by CellTiterGlo reagent-based assay
# Format: cell-based
# Procedure, shortened: as §1
row,Compound,Activity
1,Fc1ccc(Nc2nc(Nc3ccc(F)cc3)nc(-c3cn(-c4cccc(-c5nc(-c6ccccc6)c(-c6ccccc6)o5)c4)nn3)n2)cc1,Dose-dependent effect

# Tested on: TIGK
# Assay: Cytotoxicity against human TIGK cells assessed as increase in LDH release at 5 to 20 uM after 18 hrs by LDH release assay
# Format: cell-based
# Procedure, shortened: as §2
row,Compound,Activity
1,Fc1ccc(Nc2nc(Nc3ccc(F)cc3)nc(-c3cn(-c4ccc(-c5nc(-c6ccc(F)cc6)c(-c6ccc(F)cc6)o5)cc4)nn3)n2)cc1,Non-Toxic

# Tested on: Porphyromonas gingivalis
# Assay: Antibiofilm activity against Porphyromonas gingivalis ATCC 33277 assessed as inhibition of Porphyromonas gingivalis ATCC 33277 adherence to Streptococcus gordonii after 22 hrs by laser scanning confocal microscopic analysis
# Format: functional, organism-based
# Procedure, shortened: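 S. gordonii DL-1, labelled with hexidium iodide and adjusted to OD600 0.8 in PBS, is grown 24 h at 37 °C with shaking under anaerobic conditions on coverslips. Carboxyfluorescein-labelled P. gingivalis (OD600 0.4) is pre-incubated 30 min with compound (final 0–60 μM, 0.1% DMSO) and added, then incubated anaerobically 22 h. After PFA fixation, confocal imaging reads the green/red fluorescence ratio. IC50 is the concentration halving that ratio. Triplicates, three independent experiments.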
row,Compound,IC50
1,Fc1ccccc1Nc1nc(Nc2ccccc2F)nc(-c2cn(-c3ccc(-c4nc(-c5ccc(Cl)cc5)c(-c5ccc(Cl)cc5)o4)cc3)nn2)n1,Not Active
2,COc1ccccc1-c1cn(-c2ccc([S+]([O-])Cc3nc(-c4ccccc4)c(-c4ccccc4)o3)cc2)nn1 (stereo unspecified),Not Active
3,Fc1ccccc1Nc1nc(Nc2ccccc2F)nc(-c2cn(-c3ccc(-c4nc(-c5ccco5)c(-c5ccco5)o4)cc3)nn2)n1,Not Active
4,Fc1ccc(Nc2nc(Nc3ccc(F)cc3)nc(-c3cn(-c4ccc(-c5nc(-c6ccccc6)c(-c6ccccc6)o5)cc4)nn3)n2)cc1,Not Active
5,[O-][S+](Cc1nc(-c2ccccc2)c(-c2ccccc2)o1)c1ccc(-n2cc(-c3ccc(F)cc3)nn2)cc1 (stereo unspecified),Not Active
6,Fc1ccc(Nc2nc(Nc3ccc(F)cc3)nc(-c3cn(-c4cccc(-c5nc(-c6ccc(F)cc6)c(-c6ccc(F)cc6)o5)c4)nn3)n2)cc1,Not Active
7,CCN(CC)c1nc(-c2cn(-c3ccc(-c4nc(-c5ccco5)c(-c5ccco5)o4)cc3)nn2)nc(N(CC)CC)n1,Not Active
8,O=S(=O)(Cc1nc(-c2ccccc2)c(-c2ccccc2)o1)c1ccc(-n2cc(-c3ccccc3C(F)(F)F)nn2)cc1,Not Active
9,COc1ccc(-c2nc(-c3ccccc3-n3cc(-c4nc(Nc5ccc(F)cc5)nc(Nc5ccc(F)cc5)n4)nn3)oc2-c2ccc(OC)cc2)cc1,Not Active
10,Fc1ccc(Nc2nc(Nc3ccc(F)cc3)nc(-c3cn(-c4ccccc4-c4nc(-c5ccccc5)c(-c5ccccc5)o4)nn3)n2)cc1,Not Active
11,CCCCCc1ccc(-c2cn(-c3ccc([S+]([O-])Cc4nc(-c5ccccc5)c(-c5ccccc5)o4)cc3)nn2)cc1 (stereo unspecified),Not Active

# The remaining lines, values ahead:
row,IC50,Compound
1,Not Active,COc1ccc2cc(-c3cn(-c4ccc(S(=O)(=O)Cc5nc(-c6ccccc6)c(-c6ccccc6)o5)cc4)nn3)ccc2c1
2,Not Active,[O-][S+](Cc1nc(-c2ccccc2)c(-c2ccccc2)o1)c1ccc(-n2cc(-c3cc(C(F)(F)F)cc(C(F)(F)F)c3)nn2)cc1 (stereo unspecified)
3,Not Active,[O-][S+](Cc1nc(-c2ccccc2)c(-c2ccccc2)o1)c1ccc(-n2cc(-c3ccc(Oc4ccccc4)cc3)nn2)cc1 (stereo unspecified)
4,Not Active,[O-][S+](Cc1nc(-c2ccccc2)c(-c2ccccc2)o1)c1ccc(-n2cc(-c3ccccc3C(F)(F)F)nn2)cc1 (stereo unspecified)
5,Not Active,COc1ccc(-c2nc(-c3cccc(-n4cc(-c5nc(Nc6ccc(F)cc6)nc(Nc6ccc(F)cc6)n5)nn4)c3)oc2-c2ccc(OC)cc2)cc1
6,Not Active,Fc1ccccc1Nc1nc(Nc2ccccc2F)nc(-c2cn(-c3ccc(-c4nc(-c5ccccc5)c(-c5ccccc5)o4)cc3)nn2)n1
7,Not Active,[O-][S+](Cc1nc(-c2ccccc2)c(-c2ccccc2)o1)c1ccc(-n2cc(-c3cccnc3)nn2)cc1 (stereo unspecified)
8,Not Active,CCN(CC)c1nc(-c2cn(-c3ccc(-c4nc(-c5ccccc5)c(-c5ccccc5)o4)cc3)nn2)nc(N(CC)CC)n1
9,Not Active,CCN(CC)c1nc(-c2cn(-c3cccc(-c4nc(-c5ccc(F)cc5)c(-c5ccc(F)cc5)o4)c3)nn2)nc(N(CC)CC)n1
10,Not Active,CCN(CC)c1nc(-c2cn(-c3cccc(-c4nc(-c5ccc(OC)cc5)c(-c5ccc(OC)cc5)o4)c3)nn2)nc(N(CC)CC)n1
11,Not Active,CCN(CC)c1nc(-c2cn(-c3cccc(-c4nc(-c5ccco5)c(-c5ccco5)o4)c3)nn2)nc(N(CC)CC)n1
12,Not Active,COc1ccc(-c2nc(-c3cccc(-n4cc(-c5nc(Nc6ccccc6F)nc(Nc6ccccc6F)n5)nn4)c3)oc2-c2ccc(OC)cc2)cc1
13,Not Active,O=S(=O)(Cc1nc(-c2ccccc2)c(-c2ccccc2)o1)c1ccc(-n2cc(-c3cccnc3)nn2)cc1
14,Not Active,COc1ccc(-c2nc(-c3ccc(-n4cc(-c5nc(Nc6ccc(F)cc6)nc(Nc6ccc(F)cc6)n5)nn4)cc3)oc2-c2ccc(OC)cc2)cc1
15,Not Active,Fc1ccccc1Nc1nc(Nc2ccccc2F)nc(-c2cn(-c3cccc(-c4nc(-c5ccco5)c(-c5ccco5)o4)c3)nn2)n1
16,Not Active,COc1ccc2cc(-c3cn(-c4ccc([S+]([O-])Cc5nc(-c6ccccc6)c(-c6ccccc6)o5)cc4)nn3)ccc2c1 (stereo unspecified)

# Tested on: TIGK
# Assay: Cytotoxicity against human TIGK cells assessed as reduction in ATP levels at 5 to 40 uM after 18 hrs by CellTiterGlo reagent-based assay
# Format: cell-based
# Procedure, shortened: as §1
row,Compound,Activity
1,CCN(CC)c1nc(-c2cn(-c3ccc(-c4nc(-c5ccc(Cl)cc5)c(-c5ccc(Cl)cc5)o4)cc3)nn2)nc(N(CC)CC)n1,Non-Toxic

# Tested on: TIGK
# Assay: Cytotoxicity against human TIGK cells assessed as reduction in ATP levels at 5 to 20 uM after 18 hrs by CellTiterGlo reagent-based assay
# Format: cell-based
# Procedure, shortened: as §1
row,Compound,Activity
1,Fc1ccc(Nc2nc(Nc3ccc(F)cc3)nc(-c3cn(-c4ccc(-c5nc(-c6ccc(F)cc6)c(-c6ccc(F)cc6)o5)cc4)nn3)n2)cc1,Non-Toxic

# Tested on: TIGK
# Assay: Cytotoxicity against human TIGK cells assessed as increase in LDH release at 5 to 60 uM after 18 hrs by LDH release assay
# Format: cell-based
# Procedure, shortened: as §2
row,Compound,Activity
1,Fc1ccc(Nc2nc(Nc3ccc(F)cc3)nc(-c3cn(-c4ccccc4-c4nc(-c5ccco5)c(-c5ccco5)o4)nn3)n2)cc1,Non-Toxic
2,Fc1ccc(Nc2nc(Nc3ccc(F)cc3)nc(-c3cn(-c4cccc(-c5nc(-c6ccccc6)c(-c6ccccc6)o5)c4)nn3)n2)cc1,Non-Toxic
